For 37 compounds, IC50 and Ratio IC50 results are on record in ChEMBL document CHEMBL1156889, “Synthesis and biological evaluation of (phenylpiperazinyl-propyl)arylsulfonamides as selective 5-HT(2A) receptor antagonists” (Bioorg Med Chem, 2010).

The structures appear in SMILES notation. pIC50: −log10 of the molar value.

The target in assay [1] is 5-hydroxytryptamine receptor 7 (Homo sapiens, UniProt P34969). In words: Displacement of [3H]LSD from human recombinant 5HT7 receptor expressed in CHO cells. The format is cell-based. The method in brief: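 Membranes from stably transfected CHO cells. Reaction mix held 3 nM [3H]LSD and test compound in 50 mM Tris-HCl pH 7.4 with 10 mM MgCl2 and 0.5 mM EDTA, incubated 90 min at 27 °C. Stopped by rapid filtration on GF/C filters presoaked in 0.3% polyethylenimine, then scintillation counted. Methiothepin defined nonspecific binding. 7-8 concentrations were run in duplicate, and IC50 came from nonlinear regression of isotherms from three assays.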
5-hydroxytryptamine receptor 7, sequence (P34969 whole entry): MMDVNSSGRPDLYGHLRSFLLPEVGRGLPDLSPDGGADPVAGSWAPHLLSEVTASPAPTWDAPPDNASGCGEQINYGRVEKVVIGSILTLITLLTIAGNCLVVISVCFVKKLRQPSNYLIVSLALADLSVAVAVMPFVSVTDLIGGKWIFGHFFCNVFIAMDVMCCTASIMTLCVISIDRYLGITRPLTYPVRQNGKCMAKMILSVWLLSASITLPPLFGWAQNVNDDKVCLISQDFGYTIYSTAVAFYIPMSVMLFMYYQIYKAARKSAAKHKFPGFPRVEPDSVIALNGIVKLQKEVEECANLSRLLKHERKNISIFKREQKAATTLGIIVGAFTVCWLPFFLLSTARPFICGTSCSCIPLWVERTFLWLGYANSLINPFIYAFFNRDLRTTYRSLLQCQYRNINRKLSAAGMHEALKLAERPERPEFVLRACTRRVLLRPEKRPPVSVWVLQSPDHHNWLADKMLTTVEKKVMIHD
On the technique in general: Loss of bound radioactivity is the signal in a displacement assay; it reports binding, not function.

In assay [2] the target is 5-hydroxytryptamine receptor 2A (Homo sapiens, UniProt P28223). Put plainly: Displacement of [3H]ketanserin from human recombinant 5HT2A receptor expressed in avCHO-K1 cells. The assay is classed as cell-based, CHO-K1. The method in brief:
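Used frozen membranes. [3H]ketanserin was at 1 nM, with mianserin defining nonspecific binding. Incubated 15 min at 37 °C in 50 mM Tris-HCl pH 7.4, then harvested on GF/C glass fiber filters presoaked in 0.05% Brij.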

The target of assay [3] is T1, 5-hydroxytryptamine receptor 2C (Homo sapiens, UniProt P28335).
T1 sequence (P28335 whole entry): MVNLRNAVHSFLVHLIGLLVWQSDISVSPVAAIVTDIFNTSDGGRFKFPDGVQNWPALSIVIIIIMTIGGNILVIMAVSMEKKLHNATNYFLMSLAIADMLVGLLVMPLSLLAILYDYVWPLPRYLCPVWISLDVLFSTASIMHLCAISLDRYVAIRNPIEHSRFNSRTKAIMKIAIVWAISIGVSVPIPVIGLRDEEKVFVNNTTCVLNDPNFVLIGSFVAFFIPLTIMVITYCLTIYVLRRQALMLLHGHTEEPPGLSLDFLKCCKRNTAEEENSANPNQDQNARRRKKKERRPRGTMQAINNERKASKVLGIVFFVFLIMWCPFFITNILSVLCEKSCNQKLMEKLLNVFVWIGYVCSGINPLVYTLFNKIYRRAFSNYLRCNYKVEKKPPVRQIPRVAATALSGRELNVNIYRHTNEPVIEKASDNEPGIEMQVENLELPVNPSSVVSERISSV
Put plainly: Displacement of [3H]mesulergine from human recombinant 5HT2C receptor expressed in CHO-K1 cells. The assay is classed as cell-based. The method, boiled down:
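Frozen membranes from a stable cell line were incubated with 1 nM [3H]mesulergine and test compound in 50 mM Tris-HCl pH 7.7 containing 0.1% ascorbic acid and pargyline, 30 min at 37 °C. Mianserin defined nonspecific binding. Terminated by rapid filtration through GF/C filters presoaked in 1% BSA.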

For assay [4], the target named is Serotonin 2 receptors; 5-HT2a & 5-HT2c (Homo sapiens) (UniProt P28223+P28335). In words: Selectivity for human recombinant 5HT2A receptor over human recombinant 5HT2C receptor.
Serotonin 2 receptors; 5-HT2a & 5-HT2c (Homo sapiens), sequence (P28223 whole entry, looked up, one chain of several): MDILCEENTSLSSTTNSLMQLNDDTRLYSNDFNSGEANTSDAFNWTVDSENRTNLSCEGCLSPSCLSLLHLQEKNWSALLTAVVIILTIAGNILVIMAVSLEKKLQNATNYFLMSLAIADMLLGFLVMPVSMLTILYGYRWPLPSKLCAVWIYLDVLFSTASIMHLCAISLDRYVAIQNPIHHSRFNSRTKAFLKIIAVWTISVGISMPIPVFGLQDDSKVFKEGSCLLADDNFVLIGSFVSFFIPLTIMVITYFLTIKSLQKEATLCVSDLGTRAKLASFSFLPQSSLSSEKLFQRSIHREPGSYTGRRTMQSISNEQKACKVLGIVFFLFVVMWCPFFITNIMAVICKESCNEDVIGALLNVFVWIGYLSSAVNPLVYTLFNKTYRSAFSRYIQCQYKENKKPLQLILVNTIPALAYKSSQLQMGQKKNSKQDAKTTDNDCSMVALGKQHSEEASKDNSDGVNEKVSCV
Assay [5] is filed under the species Homo sapiens. In words: Selectivity for human recombinant 5HT2A receptor over human recombinant 5HT7 receptor.

5-hydroxytryptamine receptor 2A, sequence (P28223 whole entry): as the sequence (P28223 whole entry, looked up, one chain of several) above

As a reminder, the pIC50 is the negative decadic logarithm of the IC50, by convention in mol/L. As for `COc1ccc(S(=O)(=O)N(CCCN2CCN(c3cccc(C(F)(F)F)c3)CC2)CC2CCCCC2)cc1`, the pIC50 in assay [1] was 6.17; in assay [2], 7.71; in assay [3], 7.48.

Turning to `CC(CCN1CCN(c2ccccc2)CC1)NS(=O)(=O)c1ccc2ccccc2c1` (centres undefined), the pIC50 in assay [1] was 6.18; in assay [2] it was 7.90; in assay [3], 6.70. In addition, the results for the Ratio IC50 in assay [4] and in assay [5] were 16 and 50, respectively.

With `O=S(=O)(c1ccc2ccccc2c1)N(CCCN1CCN(c2ccccc2)CC1)CC1CCCCC1`, the negative logarithm of the IC50 (pIC50) is 5.91 in assay [1], 9.15 in assay [2] and 7.19 in assay [3]. Moreover, the Ratio IC50 came to 100 in assay [4] and 1500 in assay [5].

For `O=S(=O)(c1cccc2cccnc12)N(CCCN1CCN(c2cccc(C(F)(F)F)c2)CC1)CC1CC1`, the negative-log IC50 (pIC50) is 8.20 in assay [1], 7.12 in assay [2] and 6.16 in assay [3].

As to `COc1ccccc1N1CCN(CCCN(CC2CC2)S(=O)(=O)c2ccc3ccccc3c2)CC1`, the pIC50 is 6.73 in assay [1], 7.07 in assay [2] and 6.26 in assay [3].

Take `O=S(=O)(c1ccc2ccccc2c1)N(CCCN1CCN(c2cccc(C(F)(F)F)c2)CC1)CC1CC1`: the negative-log IC50 (pIC50) in assay [1] is 6.47; in assay [2] it was 6.66; in assay [3] it was 6.52.

As to `COc1ccc(S(=O)(=O)N(CCCN2CCN(c3ccc(F)cc3)CC2)CC2CC2)cc1`, the pIC50 in assay [1] was 7.03; in assay [2], 7.14; in assay [3], 6.14.

For the compound `COc1ccccc1N1CCN(CCC(C)NS(=O)(=O)c2ccc3ccccc3c2)CC1` (centres undefined), the pIC50 in assay [1] is 6.50; in assay [2] it was 6.18; in assay [3], 6.27.

As for `O=S(=O)(c1ccc(C(F)(F)F)cc1)N(CCCN1CCN(c2ccccc2)CC1)CC1CC1`, the results for the negative-log IC50 (pIC50) in assay [1], in assay [2] and in assay [3] were 6.48, 7.15 and 6.25, respectively.

As to `O=S(=O)(c1ccc(F)cc1)N(CCCN1CCN(c2ccccc2)CC1)CC1CCCCC1`, the values for the pIC50 in assay [1], in assay [2] and in assay [3] were 6.96, 7.88 and 6.53, respectively.

Turning to `CC(CCN1CCN(c2cccc(C(F)(F)F)c2)CC1)NS(=O)(=O)c1ccc2ccccc2c1` (centres undefined), the results for the negative logarithm of the IC50 (pIC50) in assay [1], in assay [2] and in assay [3] were 6.44, 6.74 and 6.03, respectively.

As to `O=S(=O)(c1cccc2cccnc12)N(CCCN1CCN(c2cccc(C(F)(F)F)c2)CC1)CC1CCCCC1`, the pIC50 in assay [1] is 6.80; in assay [2] it was 7.54; in assay [3] it was 7.41.

Turning to `O=S(=O)(c1ccc2ccccc2c1)N(CCCN1CCN(c2cccc(C(F)(F)F)c2)CC1)CC1CCCCC1`, the pIC50 in assay [1] was 6.05; in assay [2], 7.88; in assay [3], 7.18.

Regarding `COc1ccccc1N1CCN(CCCN(CC2CCCCC2)S(=O)(=O)c2ccc3ccccc3c2)CC1`, the pIC50 in assay [1] is 6.30; in assay [2], 7.94; in assay [3], 7.15.

In the case of `O=S(=O)(c1cccc2cccnc12)N(CCCN1CCN(c2ccccc2)CC1)CC1CC1`, the results for the pIC50 in assay [1], in assay [2] and in assay [3] were 6.13, 6.53 and 5.67, respectively.

With `O=S(=O)(c1cccc2cccnc12)N(CCCN1CCN(c2ccc(F)cc2)CC1)CC1CC1`, the negative logarithm of the IC50 (pIC50) in assay [1] is 7.45; in assay [2], 8.08; in assay [3], 5.32.

For the compound `O=S(=O)(c1cccc2ccccc12)N(CCCN1CCN(c2ccccc2)CC1)CC1CC1`, the negative-log IC50 (pIC50) was 6.82 in assay [1], 6.77 in assay [2] and 5.84 in assay [3].

Consider `COc1ccc(S(=O)(=O)N(CCCN2CCN(c3ccccc3)CC2)CC2CC2)cc1`, for which the pIC50 in assay [1] is 6.92; in assay [2], 6.87; in assay [3], 6.16.

As to `O=[N+]([O-])c1ccc(S(=O)(=O)N(CCCN2CCN(c3ccccc3)CC2)CC2CCCCC2)cc1`, the values for the negative logarithm of the IC50 (pIC50) in assay [1], in assay [2] and in assay [3] were 7.06, 8.38 and 7.34, respectively.

With `O=[N+]([O-])c1ccc(S(=O)(=O)N(CCCN2CCN(c3ccccc3)CC2)CC2CC2)cc1`, the negative logarithm of the IC50 (pIC50) in assay [1] is 6.30; in assay [2], 6.74; in assay [3] it was 5.71.

Regarding `O=S(=O)(c1ccc2ccccc2c1)N(CCCN1CCN(c2ccccc2)CC1)CC1CC1`, the pIC50 in assay [1] is 6.93; in assay [2] it was 7.44; in assay [3], 6.32.

Turning to `O=S(=O)(c1cccc2ccccc12)N(CCCN1CCN(c2ccccc2)CC1)CC1CCCCC1`, the pIC50 in assay [1] is 6.71; in assay [2] it was 8.59; in assay [3], 7.29.

With `COc1ccccc1N1CCN(CCCN(CC2CC2)S(=O)(=O)c2cccc3cccnc23)CC1`, the values for the negative logarithm of the IC50 (pIC50) in assay [1], in assay [2] and in assay [3] were 7.91, 6.25 and 5.08, respectively.

`O=S(=O)(c1ccc2ccccc2c1)N(CCCN1CCN(c2ccc(F)cc2)CC1)CC1CCCCC1`: the pIC50 was 5.82 in assay [1], 9.30 in assay [2] and 7.62 in assay [3]. The Ratio IC50 in assay [4] amounted to 50; in assay [5], 3000.

`O=S(=O)(c1cccc2cccnc12)N(CCCN1CCN(c2ccc(Cl)c(Cl)c2)CC1)CC1CCCCC1`: the pIC50 is 5.64 in assay [1], 8.11 in assay [2] and 7.18 in assay [3].

Take `O=S(=O)(c1cccc2cccnc12)N(CCCN1CCN(c2ccccc2)CC1)CC1CCCCC1`: the figures for the negative logarithm of the IC50 (pIC50) in assay [1], in assay [2] and in assay [3] were 6.38, 7.46 and 6.07, respectively.

Consider `O=S(=O)(c1ccc(F)cc1)N(CCCN1CCN(c2ccccc2)CC1)CC1CC1`, for which the pIC50 in assay [1] was 6.83; in assay [2], 6.85; in assay [3], 5.70.

In the case of `COc1ccc(S(=O)(=O)N(CCCN2CCN(c3ccccc3OC)CC2)CC2CCCCC2)cc1`, the negative logarithm of the IC50 (pIC50) in assay [1] was 6.76; in assay [2] it was 7.79; in assay [3], 6.70.

Regarding `CC(CCN1CCN(c2ccc(F)cc2)CC1)NS(=O)(=O)c1ccc2ccccc2c1` (centres undefined), the negative logarithm of the IC50 (pIC50) in assay [1] is 6.28; in assay [2], 8.21; in assay [3], 7.05. Also, the Ratio IC50 was 15 in assay [4] and 85 in assay [5].

For the compound `O=S(=O)(c1ccc2ccccc2c1)N(CCCN1CCN(c2ccc(F)cc2)CC1)CC1CC1`, the pIC50 in assay [1] was 7.30; in assay [2], 7.29; in assay [3], 6.46.

In the case of `COc1ccc(S(=O)(=O)N(CCCN2CCN(c3cccc(C(F)(F)F)c3)CC2)CC2CC2)cc1`, the pIC50 in assay [1] was 6.91; in assay [2], 6.14; in assay [3], 5.99.

On to `COc1ccc(S(=O)(=O)N(CCCN2CCN(c3ccccc3OC)CC2)CC2CC2)cc1`, for which the pIC50 in assay [1] is 6.50; in assay [2], 5.66; in assay [3], 5.70.

Take `O=S(=O)(c1cccc2cccnc12)N(CCCN1CCN(c2ccc(F)cc2)CC1)CC1CCCCC1`: the values for the negative-log IC50 (pIC50) in assay [1], in assay [2] and in assay [3] were 6.35, 8.29 and 6.87, respectively.

Turning to `COc1ccccc1N1CCN(CCCN(CC2CCCCC2)S(=O)(=O)c2cccc3cccnc23)CC1`, the negative-log IC50 (pIC50) in assay [1] was 7.62; in assay [2] it was 7.22; in assay [3] it was 6.93.

`COc1ccc(S(=O)(=O)N(CCCN2CCN(c3ccc(F)cc3)CC2)CC2CCCCC2)cc1`: the pIC50 in assay [1] was 6.01; in assay [2], 8.47; in assay [3] it was 7.40.

Take `O=S(=O)(c1ccc(C(F)(F)F)cc1)N(CCCN1CCN(c2ccccc2)CC1)CC1CCCCC1`: the pIC50 was 6.34 in assay [1], 8.15 in assay [2] and 6.81 in assay [3].

Take `COc1ccc(S(=O)(=O)N(CCCN2CCN(c3ccccc3)CC2)CC2CCCCC2)cc1`: the negative-log IC50 (pIC50) is 6.25 in assay [1], 8.03 in assay [2] and 7.10 in assay [3].
